The target in one test is T1, Neprilysin (Rattus norvegicus, UniProt P07861).
T1 sequence (P07861 whole entry): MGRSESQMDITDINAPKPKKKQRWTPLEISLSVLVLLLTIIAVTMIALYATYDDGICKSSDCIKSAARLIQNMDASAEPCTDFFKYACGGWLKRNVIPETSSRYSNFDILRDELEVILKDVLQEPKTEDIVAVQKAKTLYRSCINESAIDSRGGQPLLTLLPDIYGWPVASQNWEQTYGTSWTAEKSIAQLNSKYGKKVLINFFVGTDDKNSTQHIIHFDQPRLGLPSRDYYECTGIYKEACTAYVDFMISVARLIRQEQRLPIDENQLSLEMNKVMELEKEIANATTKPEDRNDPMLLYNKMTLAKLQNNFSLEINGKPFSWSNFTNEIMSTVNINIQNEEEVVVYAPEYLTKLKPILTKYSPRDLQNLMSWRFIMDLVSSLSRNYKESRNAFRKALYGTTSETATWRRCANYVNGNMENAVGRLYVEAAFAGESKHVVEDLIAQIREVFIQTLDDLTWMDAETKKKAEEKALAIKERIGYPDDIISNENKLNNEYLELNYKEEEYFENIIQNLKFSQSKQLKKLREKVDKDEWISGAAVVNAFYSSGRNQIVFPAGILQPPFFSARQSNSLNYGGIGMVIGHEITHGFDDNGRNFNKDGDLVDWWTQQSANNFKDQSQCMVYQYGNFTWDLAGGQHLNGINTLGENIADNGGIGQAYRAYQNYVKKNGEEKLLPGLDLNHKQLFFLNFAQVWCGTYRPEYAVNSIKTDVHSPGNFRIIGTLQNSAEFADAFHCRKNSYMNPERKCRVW
Nature of the test: In vitro inhibition of rat neutral endopeptidase.

The target in test [1] is T2, Endothelin-converting enzyme 1 (Homo sapiens, UniProt P42892).
T2 sequence (P42892 whole entry): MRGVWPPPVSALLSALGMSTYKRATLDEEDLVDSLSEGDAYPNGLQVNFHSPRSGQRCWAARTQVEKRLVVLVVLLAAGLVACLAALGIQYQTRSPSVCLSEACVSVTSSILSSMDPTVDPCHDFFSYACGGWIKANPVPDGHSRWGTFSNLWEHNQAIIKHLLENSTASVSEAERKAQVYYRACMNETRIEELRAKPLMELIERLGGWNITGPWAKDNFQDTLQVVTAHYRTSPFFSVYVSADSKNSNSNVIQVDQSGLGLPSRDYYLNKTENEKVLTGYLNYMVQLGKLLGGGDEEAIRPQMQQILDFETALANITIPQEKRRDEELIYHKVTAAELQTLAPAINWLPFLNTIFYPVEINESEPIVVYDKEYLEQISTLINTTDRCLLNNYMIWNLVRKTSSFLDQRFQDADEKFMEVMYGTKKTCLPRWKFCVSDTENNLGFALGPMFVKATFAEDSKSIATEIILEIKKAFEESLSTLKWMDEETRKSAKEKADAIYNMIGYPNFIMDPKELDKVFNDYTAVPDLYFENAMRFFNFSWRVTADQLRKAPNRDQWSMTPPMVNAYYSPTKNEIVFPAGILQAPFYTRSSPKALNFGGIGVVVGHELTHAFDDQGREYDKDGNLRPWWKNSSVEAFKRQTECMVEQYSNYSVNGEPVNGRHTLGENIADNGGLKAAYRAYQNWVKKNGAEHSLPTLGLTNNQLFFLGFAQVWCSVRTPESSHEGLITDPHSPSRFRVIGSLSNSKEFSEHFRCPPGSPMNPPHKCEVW
Nature of the test: In Vitro inhibition of recombinant human endothelin converting enzyme-1. In outline:
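Enzyme was human recombinant ECE-1a from membranes of CHO cells expressing it. The IC50 was determined by the assay method of earlier work.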

Test [2] is described as follows: Selectivity ratio of IC50 NEP/IC50 ECE. In outline:
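ECE selectivity was the ratio of IC50 against rat kidney cortex NEP 24.11 to IC50 against CHO-membrane human recombinant ECE-1a.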

Test [3] deals with T3, Endothelin-converting enzyme 1 (Homo sapiens) (UniProt P42892).
T3 sequence (whole entry): T2 sequence (P42892 whole entry)
In words: Inhibition of Endothelin-converting enzyme 1 activity at a concentration of 1 uM. Summed up: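 Human recombinant ECE-1a came from CHO cell membranes. Activity was measured with test compound at 1 µM and expressed as percent inhibition.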

Molecules are shown by their SMILES. A value given as a limit tells only on which side of the number the result lay.

Consider `O=C(O)[C@H](Cc1ccc2c(c1)oc1ccccc12)NCP(=O)(O)O`, for which the IC50 on Neprilysin came to 2300 nM; in test [1], 22 nM. Also, the Selectivity in test [2] was determined as 104. Moreover, the inhibition in test [3] came out at 92%.

As to `Cn1c2ccccc2c2ccc(CC(NCP(=O)(O)O)c3nnn[nH]3)cc21` (stereo not drawn), the concentration for half-maximal inhibition (IC50) against Neprilysin is 140 nM; in test [1], more than 4000 nM. The Selectivity in test [2] was less than 0.03.

As to `O=C(O)[C@H](Cc1ccc2c(c1)oc1ccccc12)NC(=O)[C@H](Cc1ccc2c(c1)oc1ccccc12)NCP(=O)(O)O`, the IC50 was determined as 2.7 nM at Neprilysin and 6.4 nM in test [1]. Also, in test [2], the Selectivity was 0.42. The inhibition in test [3] stood at 95%.

With `O=C1c2ccccc2-c2ccc(CC(NCP(=O)(O)O)c3nnn[nH]3)cc21` (stereo not drawn), the figures for the half-inhibitory concentration (IC50) (on Neprilysin; in test [1]) were 230 nM and 30 nM, respectively. Moreover, the Selectivity in test [2] is 7.7.

For the molecule `O=P(O)(O)CNC(Cc1ccc2c(c1)oc1ccccc12)c1nnn[nH]1` (stereo not drawn), the IC50 turned out to be 114 nM on Neprilysin and 6 nM in test [1]. Further, in test [2], the Selectivity turned out to be 19.

As to `CC(C)CCCC(N[C@@H](Cc1ccc2c(c1)oc1ccccc12)C(=O)O)P(=O)(O)O` (stereo partly drawn), the half-maximal inhibitory concentration (IC50) against Neprilysin was more than 16000 nM; in test [1] it was 65 nM. In test [2], the Selectivity is more than 286. This molecule gave an inhibition in test [3] of 89%.

Consider `COc1cc(CCC(N[C@@H](Cc2ccc3c(c2)oc2ccccc23)C(=O)O)P(=O)(O)O)cc(OC)c1OC` (stereo partly drawn), for which the half-inhibitory concentration (IC50) came to 18000 nM against Neprilysin and 22 nM in test [1]. For the same molecule, the Selectivity in test [2] was 818. For the same molecule, in test [3], the inhibition is 92%.

On to `O=P(O)(O)CNC(Cc1ccc2c(c1)Cc1ccccc1-2)c1nnn[nH]1` (stereo not drawn), for which the figures for the 50% inhibitory concentration (IC50) (on Neprilysin; in test [1]) were 450 nM and 520 nM, respectively. The Selectivity in test [2] was 0.9.

In the case of `CC(C)CC(NC(=O)[C@H](Cc1ccc2c(c1)oc1ccccc12)NCP(=O)(O)O)C(=O)O` (stereo partly drawn), the IC50 at Neprilysin was found to be 31 nM; in test [1], 13 nM. Besides, in test [2], the Selectivity came to 2.3. The same molecule came in with an inhibition in test [3] of 92%.

As to `O=C(O)C(Cc1ccccc1)NC(=O)[C@H](Cc1ccc2c(c1)oc1ccccc12)NCP(=O)(O)O` (stereo partly drawn), the IC50 at Neprilysin came to 12 nM; in test [1], 23 nM. The Selectivity in test [2] is 0.5. In test [3], the inhibition was found to be 91%.

For `O=C(O)[C@H](Cc1ccc2c(c1)oc1ccccc12)NC(CCc1cccc2cccnc12)P(=O)(O)O` (stereo in doubt; 40n'), the results for the IC50 (against Neprilysin; in test [1]) were 48000 nM and 200 nM, respectively.

In the case of `NCCCCC(N[C@@H](Cc1ccc2c(c1)oc1ccccc12)C(=O)O)P(=O)(O)O` (stereo in doubt; 40o'), the IC50 against Neprilysin was more than 100000 nM; in test [1], 97 nM.

As for `CC(N[C@@H](Cc1ccc2c(c1)oc1ccccc12)C(=O)O)P(=O)(O)O` (stereo in doubt; 40u), the results for the IC50 (against Neprilysin; in test [1]) were 28000 nM and 96 nM, respectively.

Turning to `CC(N[C@@H](Cc1ccc2c(c1)oc1ccccc12)C(=O)O)P(=O)(O)O` (stereo in doubt; 40v), the half-maximal inhibitory concentration (IC50) was determined as 47000 nM on Neprilysin and 180 nM in test [1].

For `O=P(O)(O)C(CCc1cccc2ccccc12)N[C@@H](Cc1ccc2c(c1)oc1ccccc12)c1nnn[nH]1` (stereo in doubt; 43a'), the values for the concentration for half-maximal inhibition (IC50) (on Neprilysin; in test [1]) were 210 nM and 2.6 nM, respectively.

With `O=P(O)(O)C(CCc1cccc2ccccc12)N[C@@H](Cc1ccc2c(c1)oc1ccccc12)c1nnn[nH]1` (stereo in doubt; 43b'), the results for the IC50 (at Neprilysin; in test [1]) were 13000 nM and 440 nM, respectively.

The IC50 is the concentration that gives 50% inhibition. Usually inhibition stands for the change of the read-out against control, counted positive when it falls.

The values above are taken from ChEMBL document CHEMBL1133584, “Potent and selective non-peptidic inhibitors of endothelin-converting enzyme-1 with sustained duration of action” (J Med Chem, 2000).
